Several values for one entry are separate records, joined by “and”; a condition that tells them apart may be missing. Identical values can stand only once. Activity calls are given as the source filed them.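 The calls were made as follows: active = compounds lowering reporter light with a fitted half-maximal dose no more than twice the top dose tested; inconclusive = flat curve at 30 to 70% inhibition, or poor fit; inactive = the rest.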
Experiments:
[1] = tested on: NIH3T3-HGL HSE-luciferase, MG132-induced, luminescence 8 h; test: inhibition of MG132-induced HSE-luciferase signal, dose response, cell-based, NIH3T3, luminescence, dry powder samples (AID 602268)
Method in brief: (§1)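 material = NIH3T3-HGL mouse fibroblasts with heat shock element-driven eGFP–firefly luciferase | amount = 4,000 cells/well | medium = Opti-MEM, 2.5% fetal bovine serum | timing = 24 h cell seeding, 30 min compound pretreatment, 8 h MG132 | measured by = Steady-Glo luminescence of luciferase | benchmarks = positive control Didemnin B, 400 nM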

[2] = as above; conditions: NIH3T3-HGL HSE-luciferase, MG132-induced, luminescence 8 h; at 26 µM (top of the series)
Method in brief: as §1

| SMILES | AC50 [1] | activity change, negative = inhibition [2] |
| --- | --- | --- |
| CC1=NNC(=O)/C1=C\c1cn(-c2ccccc2)nc1-c1ccc(Cl)cc1 | 1460 nM | – |
| O=C1C=C(NCCN2CCOCC2)C(=O)c2cnccc21 | 2370 nM | – |
| O=C(CCl)N1CCCC1c1ccc2c(c1)OCCO2 (stereo not given) | 949 nM | – |
| CCc1ccc(NC(=O)C2C3CCC(O3)C2C(=O)O)cc1 (stereo not given) | – | 7.59% (inactive) and -9.7% (inactive) |
| Oc1ccc(Br)cc1/C=N/Nc1ccccn1 | 1720 nM | – |

— PubChem BioAssay AID602268 (Broad Institute, 2012)
